Data taken from ChEMBL document CHEMBL3588785 (J Med Chem, 2015).
Converted amounts (≈) assume the structure as drawn. The source made the active and inactive calls. No cut-off for these calls is given here.

How the values were obtained:
Homo sapiens [1] = species on record: Homo sapiens; test: Selectivity for ERK (unknown origin) over DYRK2 (unknown origin) at 1 uM
In short: (§1)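 Panel of 125 kinases screened with compound at 1 µM; kinases inhibited above 75% were recorded.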

[2] = Intrinsic clearance in human liver microsomes; assay type: ADME; conditions: read-out: CLH
Hepatocyte = test: Intrinsic clearance in rat hepatocytes; assay type: ADME, cell-based
[3] = target: T1, Mitogen-activated protein kinase 1 (Homo sapiens, UniProt P28482); test: Inhibition of MEK U911-activated ERK2 (unknown origin) using Erktide as substrate preincubated with enzyme for 20 mins prior to substrate addition by RapidFire Mass Spectrometry in presence of ATP at Km concentration
[4] = target: T1, Mitogen-activated protein kinase 1; test: Inhibition of MEK U911-activated ERK2 (unknown origin) using Erktide as substrate preincubated with enzyme for 20 mins prior to substrate addition by RapidFire Mass Spectrometry in presence of ATP at higher concentration
[5] = target: T1, Mitogen-activated protein kinase 1; test: Inhibition of ERK2 in human A375 cells harboring B-RAF V600E mutant assessed as decrease in phospho-ERK2 level after 2 hrs by Cellomics ArrayScanTM VTI imaging analysis; assay type: cell-based, A-375
[6] = target: Mitogen-activated protein kinase; ERK1/ERK2 (Homo sapiens, UniProt P27361+P28482); test: Inhibition of ERK1/2 in human A375 cells harboring B-RAF V600E mutant assessed as decrease in phospho-RSK level after 2 hrs by Cellomics ArrayScanTM VTI imaging analysis; assay type: cell-based; conditions: a-375
A-375 = test: Antiproliferative activity against human A375 cells harboring B-RAF V600E mutant after 72 hrs by Cellomics ArrayScanTM VTI imaging analysis; assay type: functional, cell-based; conditions: A-375, 72 h
[7] = target: Dual specificity mitogen-activated protein kinase kinase 1 (Homo sapiens, UniProt Q02750); test: Inhibition of MEK1 (unknown origin) autophosphorylation incubated with enzyme for 20 mins prior to ATP addition by ADP Glo kinase assay in presence of ATP at Km concentration
Chain of Dual specificity mitogen-activated protein kinase kinase 1 (Q02750 whole entry): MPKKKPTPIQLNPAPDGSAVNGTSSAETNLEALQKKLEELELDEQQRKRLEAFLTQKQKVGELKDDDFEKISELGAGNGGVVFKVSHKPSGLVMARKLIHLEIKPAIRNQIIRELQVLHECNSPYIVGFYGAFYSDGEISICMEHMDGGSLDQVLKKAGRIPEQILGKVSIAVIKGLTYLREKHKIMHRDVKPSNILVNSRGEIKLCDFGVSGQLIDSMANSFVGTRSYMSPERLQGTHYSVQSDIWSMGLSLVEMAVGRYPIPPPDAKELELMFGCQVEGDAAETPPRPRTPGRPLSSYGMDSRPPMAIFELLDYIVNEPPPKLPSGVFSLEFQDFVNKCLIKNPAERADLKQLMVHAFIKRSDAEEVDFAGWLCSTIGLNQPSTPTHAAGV

[8] = 1-Octanol-aqueous phosphate buffer partition coefficient, logD of the compound at pH 7.4; assay type: physicochemical
In short: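 Partition of compound between 1-octanol and aqueous phosphate buffer, pH 7.4; reported as distribution coefficient.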

[9] = Solubility of the compound in aqueous phosphate buffer at 25 degC at pH 7.4 after 24 hrs; assay type: physicochemical
Homo sapiens [10] = species on record: Homo sapiens; test: Selectivity for ERK (unknown origin) over C-RAF (unknown origin) at 1 uM; in short: as §1
Homo sapiens [11] = species on record: Homo sapiens; test: Selectivity for ERK (unknown origin) over MEK1 (unknown origin) at 1 uM; in short: as §1
Homo sapiens [12] = species on record: Homo sapiens; test: Selectivity for ERK (unknown origin) over FLT1 (unknown origin) at 1 uM; in short: as §1
[13] = target: T1, Mitogen-activated protein kinase 1; test: Covalent binding to ERK2 (unknown origin) after 2 hrs by mass spectrometry
In short: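 ERK2 protein incubated with compound at 3-fold molar excess over protein, room temperature, 2 hours; sample diluted 10-fold and loaded immediately for intact-mass MS.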

Homo sapiens [14] = species on record: Homo sapiens; test: Selectivity for ERK (unknown origin) over AUR-B (unknown origin) at 1 uM; in short: as §1
Homo sapiens [15] = species on record: Homo sapiens; test: Selectivity for ERK (unknown origin) over AUR-C (unknown origin) at 1 uM; in short: as §1
Homo sapiens [16] = species on record: Homo sapiens; test: Selectivity for ERK (unknown origin) over TRKA (unknown origin) at 1 uM; in short: as §1
Homo sapiens [17] = species on record: Homo sapiens; test: Selectivity for ERK (unknown origin) over FAK (unknown origin) at 1 uM; in short: as §1
[18] = GSH reactivity assessed as half life
[19] = Stability in pH 7.4 buffer assessed as drug hydrolysis; assay type: physicochemical
In short: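 Compound held in pH 7.4 buffer alone at 37 °C, monitored over 11 hrs for hydrolysis.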

Homo sapiens [20] = species on record: Homo sapiens; test: Selectivity for ERK (unknown origin) over AXL (unknown origin) at 1 uM; in short: as §1
Homo sapiens [21] = species on record: Homo sapiens; test: Selectivity for ERK (unknown origin) over CDK1 (unknown origin) at 1 uM; in short: as §1
Homo sapiens [22] = species on record: Homo sapiens; test: Selectivity for ERK (unknown origin) over CDK7 (unknown origin) at 1 uM; in short: as §1
Homo sapiens [23] = species on record: Homo sapiens; test: Selectivity for ERK (unknown origin) over IGF-1R (unknown origin) at 1 uM; in short: as §1
Homo sapiens [24] = species on record: Homo sapiens; test: Selectivity for ERK (unknown origin) over IR (unknown origin) at 1 uM; in short: as §1
Homo sapiens [25] = species on record: Homo sapiens; test: Selectivity for ERK (unknown origin) over MET (unknown origin) at 1 uM; in short: as §1

| SMILES | microsomal CLint [2] [µL/min/mg] | CLH (Hepatocyte) [µL/min/mg] | IC50 [3] [µM] | IC50 [4] [µM] | IC50 [5] [µM] | IC50 [6] [µM] | IC50 (A-375) [µM] | IC50 [7] [µM] | logD [8] | solubility at 24 h [9] [µM] | Selectivity ratio (Homo sapiens [10]) | further results |
| --- | --- | --- | --- | --- | --- | --- | --- | --- | --- | --- | --- | --- |
| C=CC(=O)Nc1ccccc1Nc1nc(N[C@H]2CC[C@H](N(C)C)CC2)ncc1Cl | < 3 | 25 | 0.085 | 0.09 | 0.072 | 0.2 | 0.12 | > 10 | 0.9 | 770 (≈ 320 µg/mL) | 4 | Selectivity ratio (Homo sapiens [1]): 4; Selectivity ratio (Homo sapiens [11]): 4; Selectivity ratio (Homo sapiens [12]): 4 |
| C=CC(=O)Nc1ccccc1Nc1nc(NC2CCOCC2)ncc1C | 13 | 59 | 0.077 | 0.088 | 0.17 | 0.74 | 0.47 | > 10 | 2 | 170 (≈ 60.1 µg/mL) | 2 | Selectivity ratio (Homo sapiens [11]): 2 |
| C=CS(=O)(=O)Nc1ccc2[nH]nc(-c3ccncc3)c2c1 |  |  | 0.0075 | 0.017 | 0.12 | 0.47 | 1.3 | > 10 | 2.2 | 7 (≈ 2.1 µg/mL) | 8 | Activity [13]: Active; Selectivity ratio (Homo sapiens [14]): 8; Selectivity ratio (Homo sapiens [15]): 8; Selectivity ratio (Homo sapiens [12]): 8; Selectivity ratio (Homo sapiens [16]): 8 |
| O=C(Nc1ccc2[nH]nc(-c3ccncc3)c2c1)[C@@H]1CCN(CC(=O)N2CCN(c3ccc(-c4ncccn4)cc3)CC2)C1 |  |  |  |  |  |  | 0.07 |  | 3.2 | < 2.1 |  |  |
| CCS(=O)(=O)N1CCc2cnc(NC3CCOCC3)nc2C1 |  |  | 9 | > 10 | 10 | > 30 |  |  |  |  |  |  |
| C=CC(=O)Nc1ccccc1Nc1nc(Nc2ccnn2C)ncc1Cl | 42 | 120 | 0.0099 | 0.013 | 0.048 | 0.12 | 0.091 | 0.12 | 2.4 | 520 (≈ 192 µg/mL) | 7 | Selectivity ratio (Homo sapiens [17]): 7; Selectivity ratio (Homo sapiens [11]): 7; Selectivity ratio (Homo sapiens [14]): 7; Selectivity ratio (Homo sapiens [15]): 7; Selectivity ratio (Homo sapiens [12]): 7 |
| COc1cc(O)c2c(c1)/C=C/C[C@H](O)[C@@H](O)C(=O)/C=C/C[C@H](C)OC2=O |  |  | 5.1 | 3.7 | 1.6 | 5.7 | 4.1 | 3.4 | 1.6 | 47 (≈ 17 µg/mL) |  |  |
| CNC(=O)c1ccccc1Nc1cc(NC2CCOCC2)ncc1Cl |  |  | 0.26 |  | 7.5 | 10 |  | > 10 | 2.8 | 290 (≈ 105 µg/mL) |  |  |
| C=CC(=O)Nc1ccccc1Nc1nc(NC2CCOCC2)ncc1Cl | 67 | 200 | 0.0085 | 0.0054 | 0.019 | 0.069 | 0.057 | > 10 | 2.7 | 46 (≈ 17.2 µg/mL) | 4 | Activity [13]: Active; T1/2 [18]: 2.53 h; Stability [19]: Stable; Selectivity ratio (Homo sapiens [14]): 4; Selectivity ratio (Homo sapiens [15]): 4; Selectivity ratio (Homo sapiens [12]): 4 |
| CC(C)Nc1cc(-c2c[nH]c(C(=O)N[C@H](CO)c3cccc(Cl)c3)c2)c(Cl)cn1 [ULIXERTINIB] |  |  |  |  |  |  | 0.18 |  | > 4 | 8.5 (≈ 3.68 µg/mL) |  |  |
| C=CC(=O)Nc1ccccc1Nc1nc(Nc2ccnn2C)ncc1C | 19 | 33 | 0.039 | 0.047 | 0.066 | 0.28 | 0.24 | 0.26 | 2.1 | 990 (≈ 346 µg/mL) |  |  |
| C=CS(=O)(=O)N1CCc2[nH]nc(-c3ccnc(C)c3)c2C1 |  |  | 0.074 | 0.11 | 0.38 | 1 | 1.4 | 4.9 | 1.6 | 300 (≈ 91.3 µg/mL) | 5 | Selectivity ratio (Homo sapiens [11]): 5; Selectivity ratio (Homo sapiens [12]): 5 |
| CNC(=O)c1ccc(F)cc1Nc1cc(Nc2cc(C)nn2C)ncc1C(F)(F)F |  |  | 0.044 | 0.34 | 8.7 | 5.1 | 1.4 | > 10 | 3.8 | 15 (≈ 6.34 µg/mL) |  | Selectivity ratio (Homo sapiens [20]): 10; Selectivity ratio (Homo sapiens [21]): 10; Selectivity ratio (Homo sapiens [22]): 10; Selectivity ratio (Homo sapiens [23]): 10; Selectivity ratio (Homo sapiens [24]): 10; Selectivity ratio (Homo sapiens [25]): 10; Selectivity ratio (Homo sapiens [17]): 10; Selectivity ratio (Homo sapiens [14]): 10; Selectivity ratio (Homo sapiens [15]): 10; Selectivity ratio (Homo sapiens [16]): 10 |
| CCS(=O)(=O)Nc1ccc2[nH]nc(-c3ccncc3)c2c1 |  |  | 0.28 | 1.8 | 10 | > 30 | > 30 |  |  |  |  |  |
| CNC(=O)c1ccc(F)cc1Nc1cc(NC2CCOCC2)ncc1C(F)(F)F |  |  | 0.04 | 0.38 | 2.1 | 2.4 | 3.4 | > 10 | 3.4 | 8.8 (≈ 3.63 µg/mL) | 4 | Selectivity ratio (Homo sapiens [22]): 4; Selectivity ratio (Homo sapiens [25]): 4; Selectivity ratio (Homo sapiens [17]): 4 |
| C=CC(=O)Nc1ccccc1Nc1cc(NC2CCOCC2)ncc1Cl | 24 | 270 | 0.042 | 0.06 | 0.12 | 0.4 | 0.68 | > 10 | 2.5 | 40 (≈ 14.9 µg/mL) | 2 | Selectivity ratio (Homo sapiens [11]): 2 |
| CCC(=O)Nc1ccccc1Nc1nc(NC2CCOCC2)ncc1Cl |  |  | 0.48 | 4 | > 30 | > 30 | 6.6 |  |  |  |  |  |
